Each structure is given as a SMILES string. Active and inactive are the calls of the source. The calls are words filed in the database; no cut-off is given here.

The source of these data is ChEMBL document CHEMBL4613285 (ACS Med Chem Lett, 2020).

The nature of data set [1]: Ratio of drug level in brain to plasma in CD-1 mouse at 3 mg/kg, iv measured after 60 mins. It is filed as ADME, organism-based. Conditions: brain and plasma, read-out: BPR. The essentials: (§1)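 Male CD1 mice (n=2) dosed IV at 3 mg/kg; brain and plasma sampled at 8 and 60 min; values reported as mean ± standard error.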
Data set [2] has as its system MDR1. Briefly: Efflux ratio of permeability in MDCK-MDR1 cells. It is filed as ADME, cell-based, Canis lupus familiaris. The following applies: dog.
Data set [3] is described as follows: Volume of distribution at steady state in CD-1 mouse at 3 mg/kg, iv. Type of data set: ADME, organism-based. The following applies: in vivo. The essentials: (§2)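 Plasma PK in male CD1 mice (n=3, mean) after 3 mg/kg IV; vehicle 5% DMSO in 10% HP-β-CD in saline, pH adjusted with HCl; C0, C1h and Vss derived from plasma profile.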
For data set [4], the target named is T1, Protein deacetylase HDAC6 (Mus musculus, UniProt Q9Z2V5).
T1 sequence (Q9Z2V5 whole entry): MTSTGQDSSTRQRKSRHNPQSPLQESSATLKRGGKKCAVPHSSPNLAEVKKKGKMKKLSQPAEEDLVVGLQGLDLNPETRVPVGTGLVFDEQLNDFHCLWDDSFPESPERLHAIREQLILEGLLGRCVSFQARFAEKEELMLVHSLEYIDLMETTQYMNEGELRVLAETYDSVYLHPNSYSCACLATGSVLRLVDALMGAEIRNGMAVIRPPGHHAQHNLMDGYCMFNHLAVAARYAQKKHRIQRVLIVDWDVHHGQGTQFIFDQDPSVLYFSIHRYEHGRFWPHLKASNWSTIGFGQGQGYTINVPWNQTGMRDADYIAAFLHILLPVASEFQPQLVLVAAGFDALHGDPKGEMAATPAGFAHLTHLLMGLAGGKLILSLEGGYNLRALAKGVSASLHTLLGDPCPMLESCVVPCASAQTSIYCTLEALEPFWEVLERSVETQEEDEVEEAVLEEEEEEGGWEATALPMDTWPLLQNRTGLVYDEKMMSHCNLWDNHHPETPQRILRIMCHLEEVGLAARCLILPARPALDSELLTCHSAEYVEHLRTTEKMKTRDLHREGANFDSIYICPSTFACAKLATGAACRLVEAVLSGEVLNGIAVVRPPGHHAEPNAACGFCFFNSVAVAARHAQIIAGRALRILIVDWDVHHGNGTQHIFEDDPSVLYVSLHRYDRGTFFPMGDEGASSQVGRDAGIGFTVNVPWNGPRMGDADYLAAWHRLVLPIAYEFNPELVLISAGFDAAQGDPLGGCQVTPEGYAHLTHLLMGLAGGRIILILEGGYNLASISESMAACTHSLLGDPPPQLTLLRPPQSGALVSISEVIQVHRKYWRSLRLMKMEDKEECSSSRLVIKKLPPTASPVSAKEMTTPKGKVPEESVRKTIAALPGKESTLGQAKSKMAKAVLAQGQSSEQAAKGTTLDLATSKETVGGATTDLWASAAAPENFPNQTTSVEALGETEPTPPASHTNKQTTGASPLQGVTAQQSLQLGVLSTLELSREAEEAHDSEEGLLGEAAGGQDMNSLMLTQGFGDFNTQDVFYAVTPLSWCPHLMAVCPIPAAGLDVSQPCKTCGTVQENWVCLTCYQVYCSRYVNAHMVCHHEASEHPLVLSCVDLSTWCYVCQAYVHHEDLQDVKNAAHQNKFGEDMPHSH
Briefly: Inhibition of HDAC6 in mouse N2A cells. It is filed as cell-based.

A further data set addresses Histone deacetylase 1 (Mus musculus, UniProt O09106). Briefly: Inhibition of HDAC1 in mouse N2A cells. It is filed as cell-based.
Data set [5] deals with MDR1. Briefly: Efflux ratio of apparent permeability from basolateral to apical over apical to basolateral side in MDCK-MDR1 cells incubated for 2 hrs by LC-MS/MS analysis. The following applies: dog.
The nature of data set [6]: Protein binding in mouse plasma. It is filed as ADME, cell-free. The following applies: read-out: PPB (converted).
For data set [7], the target named is T1, Protein deacetylase HDAC6. Briefly: Inhibition of HDAC6 in mouse N2A cells assessed as increase in alpha tubulin acetylation. Type of data set: cell-based. The essentials:
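N2a cells; α-tubulin acetylation read out; 10-dose EC50 mode, singlet, 3-fold serial dilutions from 100 μM top concentration.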

Data set [8] can be described thus: Initial plasma concentration in CD-1 mouse at 3 mg/kg, iv measured at 0 mins. It is filed as ADME, organism-based. The essentials: as §2
Data set [9] can be described thus: Ratio of drug level in brain to plasma in C57BL/6 mouse at 3 mg/kg, iv measured after 8 mins by LC-MS/MS analysis. The following applies: brain and plasma.
The nature of data set [10]: Metabolic stability in mouse plasma assessed as half life. It is filed as ADME, cell-free.
Data set [11] can be described thus: AUC in CD-1 mouse at 3 mg/kg, iv. Conditions: in vivo. It is filed as ADME, organism-based.
Data set [12] can be described thus: Oral bioavailability in CD-1 mouse at 30 mg/kg. It is filed as ADME, organism-based. The following applies: in vivo.
Data set [13] is described as follows: Protein binding in mouse plasma assessed as unbound fraction measured at initial point. Type of data set: ADME, cell-free. The essentials:
(§3)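 Unbound plasma level derived from total concentrations predicted for 10 mg/kg IP using IV PK data, corrected by measured mouse plasma protein binding; given at initial point and 1 h.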

Data set [14] in a line: Protein binding in mouse brain homogenate. Type of data set: ADME, tissue-based. The following applies: read-out: PB (converted).
Data set [15] can be described thus: Drug concentration in CD-1 mouse plasma at 3 mg/kg, iv measured at 60 mins. Type of data set: ADME, organism-based. The essentials: as §1
Data set [16] in a line: Plasma concentration in CD-1 mouse at 3 mg/kg, iv measured at 1 hr. Type of data set: ADME, organism-based. The essentials:
as §2

Data set [17] in a line: Metabolic stability in mouse liver microsomes assessed as half life. Type of data set: ADME, Microsome. In general terms: Microsomes from liver hold many membrane-bound enzymes, among them those of drug oxidation.
Data set [18] can be described thus: Initial plasma concentration in CD-1 mouse at 30 mg/kg, po measured at 0 mins. It is filed as ADME, organism-based. Conditions: read-out: C0. The essentials: (§4)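 Plasma PK in male CD1 mice (n=3, mean) after 30 mg/kg oral dosing; formulation 5% DMSO in 10% HP-β-CD in saline, pH adjusted with HCl; C0 and C1h from plasma profile.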
Data set [19] is described as follows: Drug concentration in CD-1 mouse plasma at 3 mg/kg, iv measured at 8 mins. Type of data set: ADME, organism-based. The essentials: as §1
Data set [20] is described as follows: Metabolic stability in mouse Hepatocyte assessed as half life. Type of data set: ADME, cell-based. The following applies: hepatocytes.
Data set [21] is described as follows: Drug concentration in CD-1 mouse brain at 3 mg/kg, iv measured at 60 mins. Type of data set: ADME, organism-based. Conditions: read-out: Ct. The essentials:
as §1

The nature of data set [22]: AUC in CD-1 mouse at 30 mg/kg, po. It is filed as ADME, organism-based. The following applies: in vivo.
The nature of data set [23]: Drug concentration in CD-1 mouse brain at 3 mg/kg, iv measured at 8 mins. Type of data set: ADME, organism-based. The following applies: read-out: Ct. The essentials:
as §1

Data set [24] is described as follows: Ratio of drug level in brain to plasma in CD-1 mouse at 3 mg/kg, iv measured after 8 mins. It is filed as ADME, organism-based. Conditions: brain and plasma, read-out: BPR. The essentials: as §1
A short description of data set [25]: Free drug concentration in mouse brain at 25 mg/kg measured at 8 mins. Type of data set: ADME, organism-based. Conditions: in vivo. The essentials:
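Free brain exposure calculated for 25 mg/kg from brain PK at 8 min and brain homogenate binding.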

Data set [26] in a line: Protein binding in mouse plasma assessed as unbound fraction measured at 1 hr. Type of data set: ADME, cell-free. The essentials:
as §3

A short description of data set [27]: Plasma concentration in CD-1 mouse at 30 mg/kg, po measured at 1 hr. It is filed as ADME, organism-based. The essentials:
as §4

Data set [28] in a line: Half life in CD-1 mouse at 30 mg/kg, po. It is filed as ADME, organism-based. The following applies: in vivo.
Data set [29] can be described thus: Half life in CD-1 mouse at 3 mg/kg, iv. It is filed as ADME, organism-based. The following applies: in vivo.
The species named for a further data set is Mus musculus. Nature of the data set: Selectivity index, ratio of IC50 for HDAC1 in mouse N2A cells to IC50 for HDAC6 in mouse N2A cells. It is filed as cell-based.
The target in data set [30] is T2, Protein deacetylase HDAC6 (Mus musculus) (UniProt Q9Z2V5).
T2 sequence (whole entry): T1 sequence (Q9Z2V5 whole entry)
Nature of the data set: In vivo inhibition of HDAC6 in C57BL/6 mouse cortex assessed as increase in alpha tubulin acetylation at 20 mg/kg, ip administered bid with interval of 4 hrs and measured after 1.5 hrs of last dosage by Western blot analysis. Type of data set: functional, organism-based. The essentials: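 Adult male C57BL/6 mice got two IP injections of 20 mg/kg, 4 h apart, and were killed 1.5 h after the second. Cortical homogenates were Western blotted (n = 3–4 per group) for acetylated α-tubulin/total tubulin densitometric ratio, normalized to vehicle-treated baseline (100%). Mean and standard deviation are reported; significance versus vehicle at p < 0.05 or p < 0.01.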
(A western blot detects proteins with antibodies after separation by electrophoresis.)

Histone deacetylase 1, sequence (O09106 whole entry): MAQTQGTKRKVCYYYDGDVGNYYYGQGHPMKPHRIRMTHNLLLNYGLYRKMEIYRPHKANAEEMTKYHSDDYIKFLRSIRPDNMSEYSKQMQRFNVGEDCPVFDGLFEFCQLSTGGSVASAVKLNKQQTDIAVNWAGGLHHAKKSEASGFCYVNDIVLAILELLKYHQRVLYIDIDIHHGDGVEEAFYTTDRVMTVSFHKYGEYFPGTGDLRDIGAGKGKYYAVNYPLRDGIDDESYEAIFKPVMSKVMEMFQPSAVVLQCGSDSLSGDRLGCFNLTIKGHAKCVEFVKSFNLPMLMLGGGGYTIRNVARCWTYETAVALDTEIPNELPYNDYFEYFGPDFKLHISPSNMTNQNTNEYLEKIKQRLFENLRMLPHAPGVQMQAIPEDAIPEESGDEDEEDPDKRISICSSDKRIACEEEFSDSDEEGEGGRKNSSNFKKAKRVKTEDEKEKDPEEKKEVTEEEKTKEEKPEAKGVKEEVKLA

With `CN1CCc2c(c3ccccc3n2Cc2ccc(C(=O)NO)cc2)C1` [TUBASTATIN A], in data set [1], the Kp at 1 h was 0.86. For the same molecule, the efflux ratio in the data set with MDR1 [2] worked out at 9.83. In data set [3], this molecule returned a Vdss of 4.14 L/kg. The IC50 was determined as 0.0044 µM in data set [4] and 8.1 µM against Histone deacetylase 1. The efflux ratio at 2 h in the data set on MDR1 [5] amounted to 9.83. Further, the fraction unbound in [6] was 0.34; in data set [14], 0.094. Further, the concentration for a half-maximal effect (EC50) in data set [7] is 0.145 µM. Moreover, the C0 at 0 h in data set [8] is 1240 ng/mL. For the same molecule, the Kp at 8 min in data set [9] and in data set [24] was 0.15 throughout. Besides, the half-life in data set [10] is 30 min; in data set [17] it was above 60 min; in [20] it was above 60 min; in [28], 51.6 min. In addition, the results for the AUC in data set [11] and in data set [22] were 227 ng·h/mL and 134 ng·h/mL, respectively. The bioavailability in data set [12] was found to be 5.9%. The “C0(unbound)” value in data set [13] turned out to be 3770 nM. Further, the concentration at 1 h in [15] was found to be 20.3 ng/mL; in data set [16], 29.7 ng/mL; in [21], 17.5 ng/g; in data set [27] it was 41.9 ng/mL. In [18], the concentration at 0 h is 135 ng/mL. Also, the concentration at 8 min in data set [19] is 274 ng/mL; in [23], 40.5 ng/g. Also, in [25], the “Drug uptake(free)” value was 0.1 µM. Also, the “Cp(f)” value in [26] amounted to 90 nM. Besides, the t1/2 in [29] was 21 min.
For the molecule `O=C(NO)c1ccc(Cn2cccn2)cc1`, the Ratio IC50 in the data set listed under Mus musculus turned out to be 150. For the same molecule, in [1], the Kp at 1 h turned out to be 5.08. For the same molecule, the efflux ratio in the data set on MDR1 [2] was determined as 0.51. Further, the half-inhibitory concentration (IC50) in data set [4] worked out at 0.0455 µM; against Histone deacetylase 1, 6.86 µM. Moreover, the EC50 in [7] stood at 0.932 µM. Moreover, the concentration at 1 h worked out at 6 ng/mL in data set [15] and 30.5 ng/g in data set [21]. In addition, the concentration at 8 min was determined as 345 ng/mL in data set [19] and 354 ng/g in [23]. Also, the outcome in data set [30] was Active. In [24], the Kp at 8 min is 1.03.
As for `O=C(NO)c1ccc(CN2CCc3ccc(F)cc32)cc1`, the Ratio IC50 in the data set listed under Mus musculus worked out at 571. Besides, in [1], the Kp at 1 h was found to be 9.5. Also, in the data set on MDR1 [2], the efflux ratio was determined as 1.05. The figures for the half-inhibitory concentration (IC50) (in data set [4]; at Histone deacetylase 1) were 0.0097 µM and 5.54 µM, respectively. In [7], the EC50 amounted to 0.25 µM. The results for the concentration at 1 h in data set [15] and in data set [21] were 0.8 ng/mL and 7.6 ng/g, respectively. For the same molecule, the concentration at 8 min in data set [19] was 152 ng/mL; in [23], 944 ng/g. Further, the result in data set [30] was Active. Besides, the Kp at 8 min in data set [24] amounted to 6.21.

In general, efflux ratio refers to a quotient of directional permeabilities that is used to spot active efflux. For orientation: Vdss means the apparent volume that relates the amount in the body to the concentration in plasma or blood. A high value points to wide distribution into tissue. For orientation: IC50 means the concentration that inhibits the measured activity by half. As usually defined, the EC50 is the midpoint of the concentration-response curve. One may read the half-life as how long it takes for the measured level to halve. Broadly, the AUC is the area under the concentration-time curve, a measure of exposure. The term bioavailability denotes dose-corrected exposure relative to a reference, in per cent.
